Results from ChEMBL document CHEMBL1926586, “A new class of antimalarial dioxanes obtained through a simple two-step synthetic approach: rational design and structure-activity relationship studies” (J Med Chem, 2011).

Legend:
Plasmodium falciparum [1] = test: Antimalarial activity against chloroquine-sensitive Plasmodium falciparum D10 infected in human type A-positive red blood cells assessed as parasite lactate dehydrogenase activity after 72 hrs by spectrophotometric analysis; type: functional, organism-based; settings: D10, 72 h
Method in brief: (§1)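 Parasites were cultured in human type A-positive red blood cells at 5% hematocrit. Medium was RPMI 1640 with 1% AlbuMax, 0.01% hypoxanthine, 20 mM Hepes and 2 mM glutamine. Cultures were held at 37 °C under 1% O2, 5% CO2, 94% N2. Compounds were dissolved in water or DMSO, then diluted in medium. Values are mean ± SD of three experiments in duplicate.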

Plasmodium falciparum [2] = test: Antimalarial activity against chloroquine-resistant Plasmodium falciparum W2 infected in human type A-positive red blood cells assessed as parasite lactate dehydrogenase activity after 72 hrs by spectrophotometric analysis; type: functional, organism-based; settings: W2, 72 h; method in brief: as §1
[3] = Cytotoxicity against human HMEC1 cells after 72 hrs by MTT assay; type: cell-based; settings: HMEC-1, 72 h
[4] = Therapeutic index, ratio of IC50 for human HMEC1 cells to IC50 for chloroquine-resistant Plasmodium falciparum W2; type: cell-based; settings: read-out: Ratio IC50

## CCCC[C@@]1(C)C[C@H](C(=O)OC)[C@](C)(OC)OO1 (mixture of isomers)
Plasmodium falciparum [1]
  IC50: 12.6 µM
Plasmodium falciparum [2]
  IC50: 11.8 µM

## CCCCC1(CCCC)C[C@H](C(=O)OC)[C@@](CCCC)(OC)OO1 (racemic)
Plasmodium falciparum [1]
  IC50: 2.3 µM
Plasmodium falciparum [2]
  IC50: 1.2 µM

## CCCCC1(CCCC)C[C@H](C(=O)OC)[C@@](C)(OC)OO1 (mixture of isomers)
Plasmodium falciparum [1]
  IC50: 2.6 µM
[3]
  IC50: 98.3 µM
Plasmodium falciparum [2]
  IC50: 0.8 µM
[4]
  selectivity ratio: 90

## CC/C=C/[C@H](CC)C[C@@]1(C)C[C@@H](CC)[C@@H](CC(=O)OC)OO1 [PLAKORTIN]
Plasmodium falciparum [1]
  IC50: 0.9 µM
Plasmodium falciparum [2]
  IC50: 0.4 µM

## CCCC[C@]1(C)C[C@H](C(=O)OC)[C@@](C)(OC)OO1 (mixture of isomers)
Plasmodium falciparum [1]
  IC50: 17.7 µM
Plasmodium falciparum [2]
  IC50: 8.4 µM

## CCCC[C@]1(C)C[C@H](C(=O)OC)[C@@](CCCC)(OC)OO1 (mixture of isomers)
Plasmodium falciparum [1]
  IC50: 12.3 µM
Plasmodium falciparum [2]
  IC50: 5 µM

## CC[C@@]1(OC)OOC(C)(C)C[C@@H]1C(=O)OC (mixture of isomers)
Plasmodium falciparum [1]
  IC50: > 30 µM
Plasmodium falciparum [2]
  IC50: > 30 µM

## CCCC[C@]1(C)C[C@H](C(=O)OC)[C@](CCCC)(OC)OO1 (mixture of isomers)
Plasmodium falciparum [1]
  IC50: 4.2 µM
Plasmodium falciparum [2]
  IC50: 1.5 µM

## CCCCC1(CCCC)C[C@H](C(=O)OC)[C@](CCCC)(OC)OO1 (mixture of isomers)
Plasmodium falciparum [1]
  IC50: 2.9 µM
[3]
  IC50: 108 µM
Plasmodium falciparum [2]
  IC50: 1.2 µM
[4]
  selectivity ratio: 90

## CCCC[C@@]1(C)C[C@H](C(=O)OC)[C@@](C)(OC)OO1 (mixture of isomers)
Plasmodium falciparum [1]
  IC50: 17.7 µM
Plasmodium falciparum [2]
  IC50: 6.4 µM

## CCCC[C@@]1(OC)OOC(C)(C)C[C@@H]1C(=O)OC (mixture of isomers)
Plasmodium falciparum [1]
  IC50: 3.7 µM
[3]
  IC50: > 384 µM
Plasmodium falciparum [2]
  IC50: 1.5 µM
[4]
  selectivity ratio: 90

## COC(=O)[C@H]1CC(C)(C)OO[C@@]1(C)OC (mixture of isomers)
Plasmodium falciparum [1]
  IC50: > 30 µM
Plasmodium falciparum [2]
  IC50: > 30 µM

## CCCCC1(CCCC)C[C@H](C(=O)OC)[C@](C)(OC)OO1 (mixture of isomers)
Plasmodium falciparum [1]
  IC50: 7.4 µM
Plasmodium falciparum [2]
  IC50: 2.5 µM

## CCCC[C@]1(OC)OOC(C)(C)C[C@@H]1C(=O)OC (mixture of isomers)
Plasmodium falciparum [1]
  IC50: > 30 µM
Plasmodium falciparum [2]
  IC50: > 30 µM

## CCCC[C@@]1(C)C[C@H](C(=O)OC)[C@](CCCC)(OC)OO1 (mixture of isomers)
Plasmodium falciparum [1]
  IC50: 2.6 µM
[3]
  IC50: 167 µM
Plasmodium falciparum [2]
  IC50: 1.3 µM
[4]
  selectivity ratio: 90

## CCCC[C@]1(C)C[C@H](C(=O)OC)[C@](C)(OC)OO1 (mixture of isomers)
Plasmodium falciparum [1]
  IC50: 8.5 µM
Plasmodium falciparum [2]
  IC50: 4.9 µM
